The source of these data is ChEMBL document CHEMBL1148262, “Stability studies of C-4',6' acetal benzylmaltosides synthesized as inhibitors of smooth muscle cell proliferation” (Bioorg Med Chem Lett, 2004).

A short description of data set [1]: Half-life of compound at a pH of 1 was determined. The class given is ADME. The settings on record: pH 1.
Data set [2] is described as follows: Half-life of compound at a pH of 3.5 was determined. The class given is ADME. The conditions noted are these: pH 3.5.
The next data set deals with HASMC. The data set can be described thus: Concentration inducing 50% inhibition of Human aortic smooth muscle cell (HASMC) proliferation. The class given is functional, cell-based. Summed up:
(§1)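 HASMC or HAEC from passage 3–6, grown to 70–80% confluence in 24-well plates, then held 24–48 h without serum or growth factors to make them quiescent. Restimulated with serum or growth factor for 24 h with 0.5 µCi/mL ³H-thymidine. Compounds were added from 50% ethanol stock at 1–100 µM. TCA-precipitable counts were measured in triplicate, as percent of stimulated control, and IC50 was derived.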

A short description of data set [3]: Half-life of compound at a pH of 2.5 was determined. The conditions noted are these: pH 2.5. Type of data set: ADME.
A short description of data set [4]: Half-life of compound at a pH of 1.9 was determined. The class given is ADME. The conditions noted are these: pH 1.9.
The nature of data set [5]: Half-life of compound at a pH of 4.5 was determined. The conditions noted are these: pH 4.5. The class given is ADME.
A short description of data set [6]: Half-life of compound at a pH of 4 was determined. The class given is ADME. The settings on record: pH 4.
Data set [7] is described as follows: Half-life of compound at a pH of 1.4 was determined. Type of data set: ADME. The settings on record: pH 1.4.
The nature of data set [8]: Half-life of compound at a pH of 3 was determined. Type of data set: ADME. The conditions noted are these: pH 3.
The nature of data set [9]: Stability of compound determined in medium mimicking stomach as percent remaining at 18-20 hr at a pH of 1. Type of data set: ADME. The conditions noted are these: pH 1.
The nature of data set [10]: Percent degradation of compound at a pH of 1 over a 18 hr period. The class given is ADME. The settings on record: pH 1; read-out: Degradation.
A short description of data set [11]: Concentration inducing 50% inhibition of human aortic endothelial cell (HAEC) proliferation. The class given is functional, cell-based. In a few lines:
as §1

A further data set relates to Rattus norvegicus. The data set can be described thus: In vivo percent reduction in intimal thickening rat balloon injury model at a dose of 100 mg/kg; Range is 18-39 %. The class given is functional.

Regarding `CC(=O)Nc1cc(CO[C@@H]2O[C@@H](COC(=O)c3ccccc3)[C@H](O[C@H]3OC4CO[C@@H](Cc5ccccc5)OC4[C@H](O)[C@@H]3O)[C@H](O)[C@@H]2O)ccc1Cl` (stereo not given in full), the half-life in data set [1], in data set [2], in data set [3], in data set [4], in data set [5] and in data set [6] was above 20 h each time. Further, the half-life in data set [7] and in data set [8] was above 20 h each time. In addition, the IC50 with HASMC amounted to 35 nM. Also, the Remaining in data set [9] came to 94%.
Consider `CC(=O)Nc1cc(CO[C@@H]2O[C@@H](COC(=O)c3ccccc3)[C@H](O[C@H]3OC4CO[C@@H](C)OC4[C@H](O)[C@@H]3O)[C@H](O)[C@@H]2O)ccc1Cl` (stereo not given in full), for which the half-life in [1], in data set [2], in [3], in data set [4], in data set [5] and in [6] was above 20 h throughout. Besides, the half-life in data set [7] and in data set [8] was above 20 h each time. The degraded at 18 h in data set [10] worked out at 32%. In addition, the IC50 in the data set with HASMC was found to be 103 nM; in data set [11] it was 257 nM. In [9], this molecule came in with a Remaining of 68%.
Turning to `CC(=O)Nc1cc(CO[C@@H]2O[C@@H](COC(=O)c3ccccc3)[C@H](O[C@H]3OC4CO[C@@H](C(C)C)OC4[C@H](O)[C@@H]3O)[C@H](O)[C@@H]2O)ccc1Cl` (stereo not given in full), the half-life in [1], in [2], in data set [3], in data set [4], in [5] and in [6] was above 20 h each time. Further, the half-life in data set [7] and in data set [8] was above 20 h each time. The 50% inhibitory concentration (IC50) in the data set on HASMC came to 3 nM. For the same molecule, the Remaining in data set [9] was found to be 53%.
Take `CC[C@@H]1OCC2O[C@H](O[C@@H]3[C@H](O)[C@H](O)[C@H](OCc4ccc(Cl)c(NC(C)=O)c4)O[C@H]3COC(=O)c3ccccc3)[C@@H](O)[C@@H](O)C2O1` (stereo not given in full): the half-life in [1], in [2], in [3], in data set [4], in data set [5] and in data set [6] was above 20 h throughout. Also, the half-life in data set [7] and in data set [8] was above 20 h each time. Also, the IC50 in the data set on HASMC was 37 nM; in [11] it was 235 nM. For the same molecule, the Remaining in data set [9] is given as 52%.
In the case of `CC(=O)Nc1cc(CO[C@@H]2O[C@@H](COC(=O)c3ccccc3)[C@H](O[C@H]3OC4CO[C@@H](c5ccc([N+](=O)[O-])cc5)OC4[C@H](O)[C@@H]3O)[C@H](O)[C@@H]2O)ccc1Cl` (stereo not given in full), the half-inhibitory concentration (IC50) in the data set on HASMC was found to be 3 nM; in data set [11], 368 nM.
As to `CC(=O)Nc1cc(CO[C@@H]2O[C@@H](COC(=O)c3ccccc3)[C@H](O[C@H]3OC4CO[C@@H](c5ccncc5)OC4[C@H](O)[C@@H]3O)[C@H](O)[C@@H]2O)ccc1Cl` (stereo not given in full), the half-life in [1], in [2], in [3], in [4], in data set [5] and in data set [6] was above 20 h each time. Also, the half-life in data set [7] and in [8] was above 20 h throughout. Moreover, the IC50 with HASMC was found to be 3 nM. Besides, the Remaining in [9] was 97%.
As for `CC(=O)Nc1cc(CO[C@@H]2O[C@@H](COC(=O)c3ccccc3)[C@H](O[C@H]3O[C@@H](CO)[C@@H](O)[C@H](O)[C@@H]3O)[C@H](O)[C@@H]2O)ccc1Cl`, the half-maximal inhibitory concentration (IC50) in the data set on HASMC is 34900 nM.
Consider `CC(=O)Nc1cc(CO[C@@H]2O[C@@H](COC(=O)c3ccccc3)[C@H](O[C@H]3OC4CO[C@@H](c5ccc(Cl)cc5)OC4[C@H](O)[C@@H]3O)[C@H](O)[C@@H]2O)ccc1Cl` (stereo not given in full), for which the half-life in data set [1] is 1.7 h; in data set [2], above 20 h; in data set [3], above 20 h; in data set [4], 13.3 h; in [5] it was above 20 h; in [6] it was above 20 h. Also, the half-life in [7] is 4 h; in data set [8] it was above 20 h. Besides, the results for the IC50 (in the data set on HASMC; in [11]) were 23 nM and 324 nM, respectively. In data set [9], this molecule came in with a Remaining of 0%.
`CC(=O)Nc1cc(CO[C@@H]2O[C@@H](COC(=O)c3ccccc3)[C@H](O[C@H]3OC4CO[C@@H](c5ccccc5)OC4[C@H](O)[C@@H]3O)[C@H](O)[C@@H]2O)ccc1Cl` (stereo not given in full): the half-life is 1.9 h in data set [1]; above 20 h in [2]; 13 h in data set [3]; 4.2 h in data set [4]; above 20 h in [5]; above 20 h in data set [6]. Besides, the figures for the half-life in [7] and in data set [8] were 2.3 h and above 20 h, respectively. Also, in data set [10], the degraded at 18 h is 100%. Further, the half-maximal inhibitory concentration (IC50) in the data set with HASMC amounted to 20 nM; in [11], 923 nM. The molecule also displayed a Reduction in the data set on Rattus norvegicus of 39%. Besides, in data set [9], the Remaining was determined as 0%.
